# High-throughput results (PubChem BioAssay)
# Compounds with a hit are over-represented: about 4.6% of the library has one in this group of screens.
# GPR7 antag = antagonists of human GPR7 (neuropeptides B/W receptor 1); P48145; GPR7-expressing cells, fluorescence antagonist assay; inhibition, % at 4.4 µM; 290,000 tested, 1.1% active; AID 1861; in the data active = inhibition above about 16%, passing the limit was not always enough;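 note: cells stimulated with the agonist NPW; 0% = agonist with vehicle and 100% = vehicle without agonist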
# TAAR1 antag = human TAAR1 antagonism | Q96RJ0 | CHO RD-HGA16 TAAR1, Fluo-8 calcium fluorescence, antagonist | inhibition, % at 3 µM | 360,000 tested, 1.5% active;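 active = inhibition above a per-plate cutoff, the mean inhibition of test compounds on that plate plus 3 SD, cut at about 49% in these data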;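 note: 0% = DMSO plus EC80 beta-PEA response and 100% = DMSO alone without agonist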
#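 Test system: hTAAR1-expressing CHO RD-HGA16 cells, Gα16-coupled; Probe or stimulus: EC80 β-phenethylamine stimulus; Compound dosing: single nominal final test compound concentration of 3 µM; Timing: 140 s kinetic read after compound, 140 s after agonist; Signal: Fluo-8 calcium-sensitive fluorescence; Measure: % inhibition of agonist calcium response; Controls: DMSO and EC80 PEA controls.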
# TAAR1 agonist = human TAAR1 agonism; Q96RJ0; CHO RD-HGA16 TAAR1, Fluo-8 calcium fluorescence; vehicle wells 0%, saturating PEA agonist 100%; activation, % at 3 µM; 360,000 tested, 0.99% active; AID 624467;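 active = activation above the mean activation of all test compounds in the run plus 3 SD, cut at about 38% in these data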
#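 Assay system: CHO-derived RD-HGA16 cells with stable Gα16 and human TAAR1; timing: 17-24 h seeding, 75 min 37 °C dye, 30 min RT; read-out: % activation from peak over basal fluorescence ratio, DMSO-to-PEA scaled; measured by: kinetic Fluo-8 calcium fluorescence; benchmarks: low control DMSO, high control PEA (EC100); doses: 3 µM single concentration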
# OX1R antag-1 = OX1R (human) antagonism; O43613; OX1R-expressing cells, FRET antagonist read-out; inhibition, % at 6.6 µM; 330,000 tested, 1.8% active; AID 485270; in the data active = inhibition mostly above about 38%, no sharp cut-off; inactive = mostly below about 40%;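 note: 0% = agonist challenge alone and 100% = reference antagonist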
# Target sequence (O43613 whole entry, looked up): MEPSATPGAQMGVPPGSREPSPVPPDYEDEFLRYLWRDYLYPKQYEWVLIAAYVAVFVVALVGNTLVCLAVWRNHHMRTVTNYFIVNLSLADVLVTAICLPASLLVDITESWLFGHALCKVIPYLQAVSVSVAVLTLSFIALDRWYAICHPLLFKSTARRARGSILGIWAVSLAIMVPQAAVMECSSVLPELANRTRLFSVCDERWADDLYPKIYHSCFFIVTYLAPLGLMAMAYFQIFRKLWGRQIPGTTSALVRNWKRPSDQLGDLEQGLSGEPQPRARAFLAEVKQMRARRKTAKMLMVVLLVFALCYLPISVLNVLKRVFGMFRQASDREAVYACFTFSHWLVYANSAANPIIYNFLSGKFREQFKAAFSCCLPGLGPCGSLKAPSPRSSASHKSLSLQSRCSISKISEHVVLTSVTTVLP
# OX1R antag-2 = human HCRTR1 antagonism. O43613. CHO/OX1R cells, Fluo-8 calcium fluorescence, orexin A. inhibition, % at 5 µM. 330,000 tested, 0.43% active. AID 434989;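 active = inhibition above its plate's threshold, mean inhibition of all tested compounds on the plate plus 3 SD, cut at about 37% in these data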;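 note: 0% = orexin A challenge wells and 100% = SB-334867-A antagonist wells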
# CHO parental Ca = counter-screen for OX1R antagonists: effect in parental CHO cells; 330,000 tested, 0.63% active; parental CHO-K1, ATP-induced calcium, Fluo-8 fluorescence; inhibition, % at 5.6 µM;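 active = inhibition above that plate's mean sample inhibition plus 3 SD, cut at about 26% in these data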;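 note: 0% = ATP-challenged DMSO wells and 100% = DMSO wells without ATP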
#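 Material – parental CHO cells · Reagent – ATP stimulus · Compound – single nominal dose of 5.6 µM per compound · Detection – Fluo-8 fluorescence · Read-out basis – percent inhibition of calcium signal · Controls – ATP-challenged DMSO wells low, unchallenged DMSO wells high · Repeats – no replicates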
# TAAR1 ag conf = human TAAR1 agonism, confirmed; shares compounds with TAAR1 agonist; CHO RD-HGA16 TAAR1, Fluo-8 calcium fluorescence; scaled: DMSO 0%, maximal phenethylamine 100%; activation, % at 3 µM; 2,400 tested, 82% active; AID 651783;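 active = activation above a cutoff set at the run's mean compound activation plus 3 SD, cut at about 39% in these data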
# Ga16 nonsel ag = counter-screen for TAAR1 agonists: nonselective agonists in parental cells; shares compounds with TAAR1 agonist; CHO-Ga16 parental, Fluo-8 calcium fluorescence; normalized to maximal ATP response, DMSO zero; activation, % at 3 µM; 2,400 tested, 50% active;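 active = activation above the run cutoff, the mean activation over all tested wells plus 3 SD, cut at about 12% in these data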;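 note: 0% = DMSO wells and 100% = maximal ATP response on the peak over basal ratio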
# TAAR1 desensitize = human TAAR1 agonist that also desensitizes the receptor; inhibition, % at 3 µM; 2,400 tested, 46% active; CHO RD-HGA16 hTAAR1, Fluo-8 calcium, beta-PEA response inhibition; shares compounds with TAAR1 agonist;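 active = inhibition above the run cutoff, the mean inhibition of all test compounds plus 3 SD, cut at about 49% in these data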;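 note: beta-PEA stimulus applied at its EC80; loss of beta-PEA calcium signal after compound pretreatment read as receptor desensitization; 0% = DMSO with beta-PEA at EC80 and 100% = DMSO alone without agonist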
# Ga16 nonsel ant = nonselective Ga16 antagonist in TAAR1 agonist counter-screen; inhibition, % at 3 µM; 2,400 tested, 39% active; CHO-Ga16 ATP-induced calcium, Fluo-8 fluorescence; AID 651952; shares compounds with TAAR1 agonist;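 active = inhibition above the plate's mean compound inhibition plus 3 SD, computed per plate, cut at about 22% in these data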;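 note: 0% = EC80 ATP with DMSO and 100% = DMSO wells without ATP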
# Numbers without * were called inactive; . = no result shown.
SMILES,GPR7 antag,TAAR1 antag,TAAR1 agonist,OX1R antag-1,OX1R antag-2,CHO parental Ca,TAAR1 ag conf,Ga16 nonsel ag,TAAR1 desensitize,Ga16 nonsel ant
CC(Oc1ccccc1)C(=O)N1CCN=C1SCc1cccc(F)c1 (stereo not given),11,10,9,9,-17,-12,.,.,.,.
CC(C)(C)CC(C)(C)N=C1NS(=O)(=O)c2cc([N+](=O)[O-])ccc21,-13,-5,12,34,-1,-13,.,.,.,.
N#C/C(=C/Nc1ccccc1F)S(=O)(=O)c1ccc(Cl)cc1,-8,12,5,11,-27,-21,.,.,.,.
Cc1ccccc1Cn1nnc(C(=O)Nc2cccc(C)c2C)c1N,11,11,66*,6,-11,-1,79*,31*,41,15
Cc1onc(-c2ccccc2)c1C(=O)NC(=S)NNC(=O)c1ccccc1O,-10,57*,164*,-6,18,18,141*,103*,100*,63*
CC(C)CN(C(=O)Cn1c(Cl)nc2c1c(=O)n(C)c(=O)n2C)C1CCS(=O)(=O)C1 (stereo not given),.,-2,0,9,-4,9,.,.,.,.
COc1ccc(S(=O)(=O)N2CCCC2CNC(=O)C(=O)NCCc2ccccc2)cc1 (stereo not given),.,97*,92*,39*,-8,-16,87*,10,87*,30*
COc1cc2nc(Nc3ccc(C)c(C)c3)nc(N)c2cc1OC,-4,-3,2,1,-28,-10,.,.,.,.
CN(Cc1ccccc1)C(=O)c1ccc(Nc2nc(C(N)Cc3ccc(C(F)(F)F)cc3)cs2)nc1 (stereo not given),.,75*,64*,.,.,.,59*,30*,63*,70*
CC1=C(NCCc2ccccc2)CCC1=O,9,60*,95*,31,-17,-18,103*,4,87*,0
CCOC(=O)[C@]12CCC=C1N(CCC1=CCCCC1)C(=O)[C@H](CC(=O)NCc1cccc3ccccc13)C2,.,-14,9,.,.,.,.,.,.,.
COc1ccc(-c2nc(CSCC(=O)N3CCc4ccccc4C3)c(C)o2)cc1OC,-4,29,68*,26,-29,-24,94*,2,60*,1
CN(C)C1=NC[C@H](Cc2ccccc2)N1CCCC1CCCC1,.,-15,45*,16,-15,3,22,7,20,14
O=C(COC(=O)/C=C/c1ccc(OC(F)F)cc1)NCc1cccs1,-18,61*,82*,7,7,5,15,11,-1,5
COc1cccc(N=C(N)N)c1,-17,53*,67*,18,12,5,83*,2,75*,5
OC(CNCCc1ccc(C(F)(F)F)cc1)COc1cccc2ccccc12 (stereo not given),-3,22,60*,8,2,25,60*,29*,64*,44*
CC(C)(C)n1nc2c(c1NC(=O)c1cc(Cl)ccc1[N+](=O)[O-])CS(=O)(=O)C2,22,8,9,25,4,-2,.,.,.,.
Oc1ccc(/C=N/Nc2ccnc3cc(Cl)ccc23)cc1O,-17,65*,97*,5,-11,-7,106*,6,92*,1
O=C(NCC1CC1)c1ccc(Nc2nc3ccc(Br)cc3[nH]2)cc1,3,93*,49*,17,-26,-28,45*,2,67*,18
Cc1c(NC(=O)c2cccc(NC(=O)COc3ccccc3C#N)c2)c(=O)n(-c2ccccc2)n1C,.,38,7,.,.,.,.,.,.,.
O=C(Nc1ccccc1N1CCOCC1)c1ccc(Cl)nc1,-8,8,2,17,-41,-20,.,.,.,.
CCCCOc1ccc(N2C(=O)CC(N(CCc3ccccc3)C(=O)/C=C/C(=O)O)C2=O)cc1 (stereo not given),-8,1,67*,8,-21,-11,78*,2,31,0
O=C(Nc1ccncc1)Nc1cccc(Cl)c1,10,34,59*,6,4,23,86*,16*,52*,19
O=C(CN1C(=O)NC2(CCCCC2)C1=O)NC1CCCc2ccccc21 (stereo not given),-10,3,0,15,-28,-7,.,.,.,.
Cc1ccc(-c2nn(-c3ccccc3)cc2C(=O)Nc2ccc(C)c(S(=O)(=O)N3CCOCC3)c2)cc1,-3,32,6,7,-14,-9,.,.,.,.
SMILES,GPR7 antag,TAAR1 antag,TAAR1 agonist,OX1R antag-1,OX1R antag-2,CHO parental Ca,TAAR1 ag conf,Ga16 nonsel ag,TAAR1 desensitize,Ga16 nonsel ant
NNC(=O)c1ccc(COc2ccc3ccccc3c2)cc1,-9,-12,72*,-11,-2,-4,93*,51*,49*,23*
CN(C)c1ccc(C(CNC(=O)Cc2cccc3ccccc23)N(C)C)cc1 (stereo not given),-2,0,1,19,-15,-1,.,.,.,.
O=C(Nc1ccccc1F)c1cc(-c2ccco2)nc2ccccc12,.,27,9,27,-34,-25,.,.,.,.
Oc1ccc(/C=N\Nc2cc(N3CCOCC3)nc(N3CCOCC3)n2)c(O)c1,-1,-9,8,18,-24,-8,.,.,.,.
COc1ccc(CCN(C)C(=O)c2cc(S(=O)(=O)NCc3ccccc3)ccc2C)cc1OC,.,-25,4,31,-30,-24,.,.,.,.
COC(=O)c1c(N)sc(C(=O)NCCc2ccccc2)c1C,-2,74*,101*,.,.,.,86*,4,89*,22*
O=C(NNC(=O)c1cccc2ccccc12)c1ccccc1O,-1,-28,2,22,0,-2,.,.,.,.
O=C(CCCC(=O)c1ccccc1)NCCc1ccccc1,-7,75*,47*,9,-17,-12,50*,15*,90*,14
COC(=O)[C@@]12C[C@@H](CC(=O)NCC3CCCCC3)C(=O)N(CCc3ccc(OC)c(OC)c3)C1=CCC(C)(C)C2,.,-21,1,.,.,.,.,.,.,.
CCCN1C(=O)/C(=C\C=C2\N(CC)c3ccccc3C2(C)C)SC1=S,-2,65*,69*,.,.,.,50*,66*,73*,82*
O=[N+]([O-])c1ccc(N/N=C/c2cccc(O)c2)cc1,22,46,59*,1,-11,14,43*,7,25,16
OC(c1ccccc1)(c1ccccc1)C1CCN(CCCOc2cccc(F)c2)CC1,.,40,45*,.,.,.,16,10,14,16
